According to ChEMBL document CHEMBL5126600, “Discovery of the First-in-Class G9a/GLP Covalent Inhibitors” (J Med Chem, 2022):

How the values were obtained:
[1] = biological target: Protein arginine N-methyltransferase 7 (Homo sapiens) (UniProt Q9NVM4); test: Inhibition of N-terminal His-tagged full-length recombinant human PRMT7 (2 to 692 residues) expressed in baculovirus expression system at 1 uM using 3H-SAM as a substrate relative to control
Method in brief: (§1)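 Contracted 3H-SAM methyl-transfer scintillation proximity assay against a panel of methyltransferases; compound tested at 1 μM in duplicate; inhibition expressed as percent of control enzyme activity.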

[2] = biological target: N-lysine methyltransferase KMT5A (Homo sapiens) (UniProt Q9NQR1); test: Inhibition of SETD8 (unknown origin) at 1 uM using 3H-SAM as a substrate relative to control; method in brief: as §1
[3] = biological target: Histone-lysine N-methyltransferase 2A (Homo sapiens) (UniProt Q03164); test: Inhibition of N-terminal His-tagged MLL1 (3745 to 3969 residues) (unknown origin) expressed in Escherichia coli at 1 uM using 3H-SAM as a substrate relative to control; method in brief: as §1
[4] = biological target: T1, Histone-lysine N-methyltransferase EHMT2 (Homo sapiens) (UniProt Q96KQ7); test: Inhibition of human G9a (913 to 1193 residues) assessed as covalent modification by measuring G9a adduct formation at 50 uM incubated for 1 hr by mass spectrometry relative to control
T1 sequence (whole entry): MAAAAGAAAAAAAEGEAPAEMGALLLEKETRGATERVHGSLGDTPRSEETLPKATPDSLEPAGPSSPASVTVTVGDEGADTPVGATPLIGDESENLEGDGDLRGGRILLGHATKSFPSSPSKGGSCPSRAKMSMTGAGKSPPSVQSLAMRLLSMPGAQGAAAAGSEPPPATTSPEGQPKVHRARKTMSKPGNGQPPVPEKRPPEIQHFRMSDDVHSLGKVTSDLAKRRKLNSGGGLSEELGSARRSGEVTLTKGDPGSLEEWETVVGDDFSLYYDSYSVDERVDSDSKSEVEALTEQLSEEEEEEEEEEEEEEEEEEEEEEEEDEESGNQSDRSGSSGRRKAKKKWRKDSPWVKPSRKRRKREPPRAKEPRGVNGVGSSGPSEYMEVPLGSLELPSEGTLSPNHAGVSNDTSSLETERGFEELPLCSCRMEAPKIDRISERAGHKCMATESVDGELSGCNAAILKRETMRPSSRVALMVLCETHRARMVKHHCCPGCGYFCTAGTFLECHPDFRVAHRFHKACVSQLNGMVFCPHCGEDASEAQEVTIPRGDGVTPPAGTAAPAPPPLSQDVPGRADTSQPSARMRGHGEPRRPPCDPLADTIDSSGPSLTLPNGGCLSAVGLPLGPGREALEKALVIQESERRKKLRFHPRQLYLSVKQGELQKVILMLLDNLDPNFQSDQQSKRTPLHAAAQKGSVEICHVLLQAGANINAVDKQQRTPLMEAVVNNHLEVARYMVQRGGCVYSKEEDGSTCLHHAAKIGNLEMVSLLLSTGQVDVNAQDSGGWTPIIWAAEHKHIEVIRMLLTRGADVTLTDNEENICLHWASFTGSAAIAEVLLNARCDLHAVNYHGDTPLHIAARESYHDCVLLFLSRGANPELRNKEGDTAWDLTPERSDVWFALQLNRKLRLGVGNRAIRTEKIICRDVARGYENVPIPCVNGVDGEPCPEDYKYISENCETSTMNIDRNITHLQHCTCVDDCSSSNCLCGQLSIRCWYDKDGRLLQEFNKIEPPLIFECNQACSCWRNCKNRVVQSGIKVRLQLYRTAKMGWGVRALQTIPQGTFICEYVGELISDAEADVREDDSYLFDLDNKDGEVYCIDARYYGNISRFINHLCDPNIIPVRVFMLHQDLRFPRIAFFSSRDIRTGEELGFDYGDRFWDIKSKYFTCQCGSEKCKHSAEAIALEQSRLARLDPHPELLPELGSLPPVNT
Method in brief: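 Purified G9a or GLP catalytic domain (5 μM) in 50 mM Tris-HCl pH 7.5, 150 mM NaCl incubated with 50 μM compound or DMSO at room temperature (1 h, or 30 and 60 min in time course); intact mass by ESI LC/MS-TOF; adduct % = adduct/(protein + adduct) × 100.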

MDA-MB-231 = test: Down regulation of H3K9 dimethylation in human MDA-MB-231 cells after 24 to 72 hrs by Western blot analysis; format: functional, cell-based; settings: dose 0.2-5 µM, time lower […], time upper 72.0 hrs, DDE = dose-dependent effect
[5] = biological target: T1, Histone-lysine N-methyltransferase EHMT2 (Homo sapiens); test: Inhibition of human G9a (913 to 1193 residues) using H3 peptide as substrate in presence of SAM cofactor by scintillation counting method; settings: time 5-45 min, TDE = time-dependent effect
Method in brief: (§2)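 Contracted scintillation proximity assay following 3H-methyl transfer from SAM (1 μM) to H3 peptide (0.05 μM) by G9a or GLP (5 nM each), with preincubation times of 5, 15 or 45 min; four replicates.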

[6] = biological target: Histone-lysine N-methyltransferase NSD2 (Homo sapiens) (UniProt O96028); test: Inhibition of NSD2 (2 to 1365 residues) (unknown origin) at 1 uM expressed in baculovirus expression system using 3H-SAM as a substrate relative to control; method in brief: as §1
[7] = biological target: Histone-lysine N-methyltransferase, H3 lysine-36 specific (Homo sapiens) (UniProt Q96L73); test: Inhibition of N-terminal His-tagged NSD1 (1538 to 2696 residues) (unknown origin) expressed in baculovirus expression system at 1 uM using 3H-SAM as a substrate relative to control; method in brief: as §1
Sequence of Histone-lysine N-methyltransferase, H3 lysine-36 specific (Homo sapiens) (Q96L73 whole entry, the tested form may be a part): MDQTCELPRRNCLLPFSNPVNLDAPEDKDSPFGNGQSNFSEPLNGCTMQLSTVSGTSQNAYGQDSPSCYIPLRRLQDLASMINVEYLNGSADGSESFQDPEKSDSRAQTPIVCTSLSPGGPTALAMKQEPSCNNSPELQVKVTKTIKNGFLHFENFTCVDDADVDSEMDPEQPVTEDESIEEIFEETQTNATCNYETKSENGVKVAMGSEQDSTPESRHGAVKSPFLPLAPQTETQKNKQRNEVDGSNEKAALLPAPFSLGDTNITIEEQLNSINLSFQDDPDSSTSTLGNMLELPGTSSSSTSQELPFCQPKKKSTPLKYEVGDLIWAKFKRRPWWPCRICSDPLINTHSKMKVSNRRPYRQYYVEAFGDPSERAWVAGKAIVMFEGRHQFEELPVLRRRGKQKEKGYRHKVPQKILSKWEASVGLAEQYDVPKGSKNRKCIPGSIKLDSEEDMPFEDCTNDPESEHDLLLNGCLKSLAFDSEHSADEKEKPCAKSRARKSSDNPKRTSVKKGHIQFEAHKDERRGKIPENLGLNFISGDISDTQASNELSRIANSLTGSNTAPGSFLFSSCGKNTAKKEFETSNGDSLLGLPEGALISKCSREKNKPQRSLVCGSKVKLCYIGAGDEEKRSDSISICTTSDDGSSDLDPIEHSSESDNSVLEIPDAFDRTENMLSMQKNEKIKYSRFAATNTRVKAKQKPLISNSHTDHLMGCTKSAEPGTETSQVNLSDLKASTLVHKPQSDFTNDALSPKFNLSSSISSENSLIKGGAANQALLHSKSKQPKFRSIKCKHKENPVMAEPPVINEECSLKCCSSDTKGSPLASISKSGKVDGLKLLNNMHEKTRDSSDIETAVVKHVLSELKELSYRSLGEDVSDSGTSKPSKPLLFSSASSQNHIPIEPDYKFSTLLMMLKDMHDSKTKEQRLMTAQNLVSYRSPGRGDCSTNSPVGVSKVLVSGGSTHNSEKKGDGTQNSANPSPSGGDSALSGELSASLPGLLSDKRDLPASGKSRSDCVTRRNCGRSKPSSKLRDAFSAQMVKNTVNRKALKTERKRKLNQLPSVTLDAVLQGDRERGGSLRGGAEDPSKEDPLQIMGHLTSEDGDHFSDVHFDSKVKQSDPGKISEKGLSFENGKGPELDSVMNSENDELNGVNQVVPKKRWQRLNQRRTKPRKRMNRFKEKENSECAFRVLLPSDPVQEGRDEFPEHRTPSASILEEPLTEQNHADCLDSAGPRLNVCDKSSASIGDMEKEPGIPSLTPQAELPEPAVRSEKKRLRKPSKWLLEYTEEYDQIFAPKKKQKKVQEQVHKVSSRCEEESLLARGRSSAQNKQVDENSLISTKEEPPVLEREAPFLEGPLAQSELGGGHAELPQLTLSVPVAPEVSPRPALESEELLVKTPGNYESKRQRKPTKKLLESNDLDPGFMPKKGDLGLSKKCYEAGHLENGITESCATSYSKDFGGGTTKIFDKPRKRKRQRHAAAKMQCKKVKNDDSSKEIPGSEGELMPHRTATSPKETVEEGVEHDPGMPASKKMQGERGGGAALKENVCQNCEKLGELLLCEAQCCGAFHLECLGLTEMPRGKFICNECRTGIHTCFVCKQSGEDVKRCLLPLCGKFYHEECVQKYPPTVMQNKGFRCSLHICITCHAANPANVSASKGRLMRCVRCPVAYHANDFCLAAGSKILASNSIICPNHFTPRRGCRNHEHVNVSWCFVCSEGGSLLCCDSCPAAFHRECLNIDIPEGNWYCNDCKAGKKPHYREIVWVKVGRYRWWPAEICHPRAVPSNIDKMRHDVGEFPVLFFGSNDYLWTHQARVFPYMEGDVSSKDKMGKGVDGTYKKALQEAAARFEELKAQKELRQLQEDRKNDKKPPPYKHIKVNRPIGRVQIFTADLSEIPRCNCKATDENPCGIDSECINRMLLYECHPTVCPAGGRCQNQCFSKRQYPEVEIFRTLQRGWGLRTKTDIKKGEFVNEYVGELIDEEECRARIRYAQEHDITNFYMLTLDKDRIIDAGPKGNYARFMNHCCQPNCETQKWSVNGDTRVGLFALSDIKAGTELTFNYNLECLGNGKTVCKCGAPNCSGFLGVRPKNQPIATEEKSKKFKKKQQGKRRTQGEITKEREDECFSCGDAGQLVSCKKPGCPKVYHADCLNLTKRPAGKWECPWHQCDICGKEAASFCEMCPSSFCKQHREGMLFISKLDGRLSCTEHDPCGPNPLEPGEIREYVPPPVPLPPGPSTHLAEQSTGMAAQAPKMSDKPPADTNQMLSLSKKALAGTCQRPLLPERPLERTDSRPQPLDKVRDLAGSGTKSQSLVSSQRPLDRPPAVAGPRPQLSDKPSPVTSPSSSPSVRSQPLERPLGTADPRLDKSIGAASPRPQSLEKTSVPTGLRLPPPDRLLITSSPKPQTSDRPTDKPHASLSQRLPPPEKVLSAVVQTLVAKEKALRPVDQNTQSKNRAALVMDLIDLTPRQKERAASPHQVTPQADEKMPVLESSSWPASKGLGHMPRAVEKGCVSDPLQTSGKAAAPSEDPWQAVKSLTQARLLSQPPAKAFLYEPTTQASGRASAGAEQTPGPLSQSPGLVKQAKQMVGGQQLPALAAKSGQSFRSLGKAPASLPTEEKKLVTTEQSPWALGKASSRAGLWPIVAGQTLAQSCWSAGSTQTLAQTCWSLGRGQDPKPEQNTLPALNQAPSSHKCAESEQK

[8] = biological target: Protein arginine N-methyltransferase 6 (Homo sapiens) (UniProt Q96LA8); test: Inhibition of N-terminal His-tagged full-length recombinant PRMT6 (2 to 375 residues) (unknown origin) expressed in baculovirus expression system at 1 uM using 3H-SAM as a substrate relative to control; method in brief: as §1
[9] = biological target: Histone-lysine N-methyltransferase SETD7 (Homo sapiens) (UniProt Q8WTS6); test: Inhibition of N-terminal and GST-tagged C-terminal His-tagged SET7/9 (2 to 366 residues) (unknown origin) expressed in Escherichia coli at 1 uM using 3H-SAM as a substrate relative to control; method in brief: as §1
[10] = biological target: Histone-lysine N-methyltransferase EHMT1 (Homo sapiens) (UniProt Q9H9B1); test: Inhibition of human GLP (982 to 1266 residues) using H3 peptide as substrate in presence of SAM cofactor by scintillation counting method; settings: time 5-45 min, TDE = time-dependent effect; method in brief: as §2
Sequence of Histone-lysine N-methyltransferase EHMT1 (Homo sapiens) (Q9H9B1 whole entry, the tested form may be a part): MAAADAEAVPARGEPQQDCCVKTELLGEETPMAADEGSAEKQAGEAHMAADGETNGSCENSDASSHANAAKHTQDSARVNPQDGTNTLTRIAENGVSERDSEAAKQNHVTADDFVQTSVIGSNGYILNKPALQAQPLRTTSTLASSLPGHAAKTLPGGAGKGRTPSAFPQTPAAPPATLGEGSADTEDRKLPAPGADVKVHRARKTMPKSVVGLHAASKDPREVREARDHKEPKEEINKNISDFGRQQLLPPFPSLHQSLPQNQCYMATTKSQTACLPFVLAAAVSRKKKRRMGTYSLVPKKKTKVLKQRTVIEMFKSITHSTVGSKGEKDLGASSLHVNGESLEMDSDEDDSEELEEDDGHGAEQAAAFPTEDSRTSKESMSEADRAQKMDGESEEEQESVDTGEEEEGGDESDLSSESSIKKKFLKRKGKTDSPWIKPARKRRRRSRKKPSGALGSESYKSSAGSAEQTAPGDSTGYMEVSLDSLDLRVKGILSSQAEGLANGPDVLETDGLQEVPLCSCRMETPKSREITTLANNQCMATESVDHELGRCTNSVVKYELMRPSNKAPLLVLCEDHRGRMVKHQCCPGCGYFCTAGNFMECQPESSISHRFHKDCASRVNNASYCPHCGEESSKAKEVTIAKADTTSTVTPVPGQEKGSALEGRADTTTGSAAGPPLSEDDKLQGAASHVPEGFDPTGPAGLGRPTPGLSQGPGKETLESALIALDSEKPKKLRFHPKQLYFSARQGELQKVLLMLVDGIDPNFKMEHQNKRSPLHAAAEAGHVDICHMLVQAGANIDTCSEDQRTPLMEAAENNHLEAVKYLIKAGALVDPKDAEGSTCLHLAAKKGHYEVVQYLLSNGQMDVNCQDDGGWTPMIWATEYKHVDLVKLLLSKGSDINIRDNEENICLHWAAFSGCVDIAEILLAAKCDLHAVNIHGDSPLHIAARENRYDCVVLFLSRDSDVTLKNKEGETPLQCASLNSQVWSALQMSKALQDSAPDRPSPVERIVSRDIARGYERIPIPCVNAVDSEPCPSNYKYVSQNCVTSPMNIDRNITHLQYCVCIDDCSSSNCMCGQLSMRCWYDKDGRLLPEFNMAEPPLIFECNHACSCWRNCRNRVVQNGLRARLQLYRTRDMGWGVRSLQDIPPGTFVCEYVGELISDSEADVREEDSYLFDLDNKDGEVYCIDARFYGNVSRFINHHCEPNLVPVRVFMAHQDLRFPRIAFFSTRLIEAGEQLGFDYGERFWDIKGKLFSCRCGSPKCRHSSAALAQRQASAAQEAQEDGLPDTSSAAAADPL

[11] = biological target: Histone-lysine N-methyltransferase EZH2 (Homo sapiens) (UniProt Q15910); test: Inhibition of N-terminal His-tagged EZH2 (2 to 746 residues) (unknown origin) expressed in baculovirus expression system at 1 uM using 3H-SAM as a substrate relative to control; method in brief: as §1
[12] = biological target: Protein arginine N-methyltransferase 1 (Homo sapiens) (UniProt Q99873); test: Inhibition of N-terminal GST tagged PRMT1 (2 to 371 residues) (unknown origin) expressed in Escherichia coli at 1 uM using 3H-SAM as a substrate relative to control; method in brief: as §1
Sequence of Protein arginine N-methyltransferase 1 (Homo sapiens) (Q99873 whole entry, looked up, the tested form may be a part): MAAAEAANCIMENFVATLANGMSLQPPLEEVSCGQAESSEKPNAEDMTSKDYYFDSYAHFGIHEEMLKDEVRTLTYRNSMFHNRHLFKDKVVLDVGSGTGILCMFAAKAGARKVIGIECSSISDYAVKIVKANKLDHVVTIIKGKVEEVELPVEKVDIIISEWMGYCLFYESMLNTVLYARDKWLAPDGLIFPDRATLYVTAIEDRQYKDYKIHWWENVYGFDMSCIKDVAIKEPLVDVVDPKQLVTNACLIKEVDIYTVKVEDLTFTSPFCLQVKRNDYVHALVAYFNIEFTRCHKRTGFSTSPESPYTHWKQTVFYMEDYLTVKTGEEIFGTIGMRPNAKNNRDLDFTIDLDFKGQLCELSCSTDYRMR

[13] = biological target: Histone-arginine methyltransferase CARM1 (Homo sapiens) (UniProt Q86X55); test: Inhibition of N-terminal GST-tagged PRMT4 (2 to 608 residues)(unknown origin) expressed in Escherichia coli at 1 uM using 3H-SAM as a substrate relative to control; method in brief: as §1

Sequence of Protein arginine N-methyltransferase 7 (Homo sapiens) (Q9NVM4 whole entry, the tested form may be a part): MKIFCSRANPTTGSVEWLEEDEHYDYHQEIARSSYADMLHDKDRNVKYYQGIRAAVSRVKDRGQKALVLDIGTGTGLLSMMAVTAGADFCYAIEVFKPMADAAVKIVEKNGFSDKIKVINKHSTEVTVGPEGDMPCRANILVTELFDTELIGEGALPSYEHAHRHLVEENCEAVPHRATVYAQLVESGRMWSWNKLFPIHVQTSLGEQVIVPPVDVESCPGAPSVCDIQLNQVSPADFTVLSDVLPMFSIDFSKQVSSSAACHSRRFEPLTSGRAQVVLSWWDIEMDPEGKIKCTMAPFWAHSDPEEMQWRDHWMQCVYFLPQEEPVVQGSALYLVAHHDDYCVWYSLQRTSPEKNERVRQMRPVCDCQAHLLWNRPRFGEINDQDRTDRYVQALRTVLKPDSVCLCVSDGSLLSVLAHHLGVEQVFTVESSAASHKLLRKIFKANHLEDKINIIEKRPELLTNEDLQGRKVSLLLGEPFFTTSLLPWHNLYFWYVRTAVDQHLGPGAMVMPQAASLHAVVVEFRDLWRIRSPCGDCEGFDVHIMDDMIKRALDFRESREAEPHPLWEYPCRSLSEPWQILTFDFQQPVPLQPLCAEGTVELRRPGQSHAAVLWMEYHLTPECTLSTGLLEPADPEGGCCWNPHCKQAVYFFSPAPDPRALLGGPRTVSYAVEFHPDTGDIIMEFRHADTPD

inhibition [1]: < 50%
inhibition [2]: < 50%
inhibition [3]: < 50%
inhibition [4]: 50%
inhibition [5]: Tde
inhibition [6]: < 50%
inhibition [7]: < 50%
inhibition [8]: < 50%
inhibition [9]: < 50%
inhibition [10]: Tde
inhibition [11]: < 50%
inhibition [12]: < 50%
inhibition [13]: < 50%
Compound: C=CC(=O)Nc1cc(NC2CCN(C(C)C)CC2)c2cc(OC)c(OCCCN3CCCC3)cc2n1
Activity (MDA-MB-231): Dde
